Test results from ChEMBL document CHEMBL4004891, “Antioxidant Properties of Novel Dimers Derived from Natural β-Elemene through Inhibiting H2O2-Induced Apoptosis” (ACS Med Chem Lett, 2017).
pEC50: −log10 of the molar value. The source made the active and inactive calls. The calls are words filed in the database; no cut-off is given here.

Columns and labels:
[1] = test system: HUVEC; experiment: Cytoprotective activity against H2O2-induced cell injury in HUVEC assessed as increase in cell survival pretreated for 24 hrs followed by H2O2-stimulation after 2 hrs by MTT assay; assay type: functional, cell-based; conditions: Homo sapiens
Outline: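 MTT survival of H2O2-injured HUVECs after pretreatment at 10, 1, 0.1 and 0.01 μM; compared with H2O2-only model group; EC50 derived from concentration–response; means ± SD, n = 3.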

[2] = test system: HUVEC; experiment: Cytoprotective activity against H2O2-induced cell injury in HUVEC assessed as increase in cell viability at 10 uM pretreated for 24 hrs followed by H2O2-stimulation after 2 hrs by MTT assay; assay type: functional, cell-based; conditions: Homo sapiens
[3] = test system: HUVEC; experiment: Cytoprotective activity against H2O2-induced cell injury in HUVEC assessed as inhibition of apoptosis by measuring viable cells at 10 uM pretreated for 24 hrs followed by H2O2-stimulation after 2 hrs by Annexin-V-APC/7AAD staining based flow cytometry (reference value: 53.8%); assay type: functional, Homo sapiens
[4] = test system: HUVEC; experiment: Cytoprotective activity against H2O2-induced cell injury in HUVEC assessed as inhibition of apoptosis by measuring necrotic cells at 1 uM pretreated for 24 hrs followed by H2O2-stimulation after 2 hrs by Annexin-V-APC/7AAD staining based flow cytometry (reference value: 0.45%); assay type: functional, Homo sapiens; parameters: scale not given: the % may be the effect or the level left
[5] = target: MAP kinase p38 (Homo sapiens) (UniProt O15264+Q15759+Q16539+P53778); experiment: Inhibition of H2O2-induced p38 phosphorylation in HUVEC pretreated for 24 hrs followed by H2O2-stimulation after 2 hrs by western blot analysis
[6] = test system: HUVEC; experiment: Cytoprotective activity against H2O2-induced cell injury in HUVEC assessed as inhibition of apoptosis by measuring early apoptotic cells at 0.1 uM pretreated for 24 hrs followed by H2O2-stimulation after 2 hrs by Annexin-V-APC/7AAD staining based flow cytometry (reference value: 34.96%); assay type: functional, Homo sapiens; parameters: scale not given: the % may be the effect or the level left
[7] = test system: HUVEC; experiment: Cytoprotective activity against H2O2-induced cell injury in HUVEC assessed as inhibition of apoptosis by measuring late apoptotic cells at 1 uM pretreated for 24 hrs followed by H2O2-stimulation after 2 hrs by Annexin-V-APC/7AAD staining based flow cytometry (reference value: 10.78%); assay type: functional, Homo sapiens; parameters: scale not given: the % may be the effect or the level left
[8] = test system: HUVEC; experiment: Effect on total JNK protein level in HUVEC at 0.1 to 10 uM pretreated for 24 hrs followed by H2O2-stimulation for 2 hrs by western blot analysis; assay type: cell-based; conditions: human
[9] = test system: HUVEC; experiment: Effect on total p38 MAPK protein level in HUVEC at 0.1 to 10 uM pretreated for 24 hrs followed by H2O2-stimulation for 2 hrs by western blot analysis; assay type: cell-based; conditions: human
[10] = test system: HUVEC; experiment: Cytoprotective activity against H2O2-induced cell injury in HUVEC assessed as inhibition of apoptosis by measuring necrotic cells at 0.1 uM pretreated for 24 hrs followed by H2O2-stimulation after 2 hrs by Annexin-V-APC/7AAD staining based flow cytometry (reference value: 0.45%); assay type: functional, Homo sapiens; parameters: scale not given: the % may be the effect or the level left
[11] = test system: HUVEC; experiment: Cytoprotective activity against H2O2-induced cell injury in HUVEC assessed as level of reactive oxygen species by measuring fluorescence intensity at 0.1 to 10 uM pretreated for 24 hrs followed by H2O2-stimulation after 2 hrs by DCFH-DA staining based fluorescence assay (reference value: 3.3); assay type: functional, Homo sapiens
[12] = target: Mitogen-activated protein kinase; ERK1/ERK2 (Homo sapiens) (UniProt P27361+P28482); experiment: Inhibition of H2O2-induced ERK1/2 phosphorylation in HUVEC pretreated for 24 hrs followed by H2O2-stimulation after 2 hrs by western blot analysis; assay type: protein assay
[13] = test system: HUVEC; experiment: Cytoprotective activity against H2O2-induced cell injury in HUVEC assessed as inhibition of apoptosis by measuring late apoptotic cells at 0.1 uM pretreated for 24 hrs followed by H2O2-stimulation after 2 hrs by Annexin-V-APC/7AAD staining based flow cytometry (reference value: 10.78%); assay type: functional, Homo sapiens; parameters: scale not given: the % may be the effect or the level left
[14] = target: c-Jun N-terminal kinase, JNK (Homo sapiens) (UniProt P45983+P53779+P45984); experiment: Inhibition of H2O2-induced JNK phosphorylation in HUVEC pretreated for 24 hrs followed by H2O2-stimulation after 2 hrs by western blot analysis
[15] = test system: HUVEC; experiment: Cytoprotective activity against H2O2-induced cell injury in HUVEC assessed as inhibition of apoptosis by measuring late apoptotic cells at 10 uM pretreated for 24 hrs followed by H2O2-stimulation after 2 hrs by Annexin-V-APC/7AAD staining based flow cytometry (reference value: 10.78%); assay type: functional, Homo sapiens; parameters: scale not given: the % may be the effect or the level left
[16] = test system: HUVEC; experiment: Cytoprotective activity against H2O2-induced cell apoptosis in HUVEC pretreated for 24 hrs followed by H2O2-stimulation for 2 hrs by Annexin-V-APC/7AAD staining based flow cytometry; assay type: functional; conditions: Homo sapiens
[17] = test system: HUVEC; experiment: Cytoprotective activity against H2O2-induced cell injury in HUVEC assessed as decrease in level of reactive oxygen species pretreated for 24 hrs followed by H2O2-stimulation after 2 hrs by DCFH-DA staining based fluorescence assay; assay type: functional; conditions: Homo sapiens
Outline: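 DCF fluorescence imaging in HUVECs with or without pretreatment, exposed to H2O2; intensity expressed as percentage of control group fluorescence; means ± SD, n = 3.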

[18] = test system: HUVEC; experiment: Cytoprotective activity against H2O2-induced cell injury in HUVEC assessed as cell survival at 1 uM pretreated for 24 hrs followed by H2O2-stimulation after 2 hrs by MTT assay (reference value: 60.21%); assay type: functional; conditions: Homo sapiens, read-out: Survival
[19] = test system: HUVEC; experiment: Cytoprotective activity against H2O2-induced cell injury in HUVEC assessed as cell survival at 10 uM pretreated for 24 hrs followed by H2O2-stimulation after 2 hrs by MTT assay (reference value: 60.21%); assay type: functional; conditions: Homo sapiens, read-out: Survival
[20] = test system: HUVEC; experiment: Cytoprotective activity against H2O2-induced cell injury in HUVEC assessed as decrease in MDA level pretreated for 24 hrs followed by H2O2-stimulation after 2 hrs; assay type: functional, cell-based; conditions: Homo sapiens
Outline: (§1)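 Pretreatment 24 h at 0.1, 1 and 10 μM before 0.5 mM H2O2 for 2 h in HUVECs; LDH release, MDA content, SOD activity and NO secretion then measured.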

[21] = test system: HUVEC; experiment: Cytoprotective activity against H2O2-induced cell injury in HUVEC assessed as increase in SOD activity pretreated for 24 hrs followed by H2O2-stimulation after 2 hrs; assay type: functional, cell-based; conditions: Homo sapiens; outline: as §1
[22] = test system: HUVEC; experiment: Cytoprotective activity against H2O2-induced cell injury in HUVEC assessed as inhibition of apoptosis by measuring viable cells at 0.1 uM pretreated for 24 hrs followed by H2O2-stimulation after 2 hrs by Annexin-V-APC/7AAD staining based flow cytometry (reference value: 53.8%); assay type: functional, Homo sapiens
[23] = test system: HUVEC; experiment: Cytoprotective activity against H2O2-induced cell injury in HUVEC assessed as inhibition of apoptosis by measuring necrotic cells at 10 uM pretreated for 24 hrs followed by H2O2-stimulation after 2 hrs by Annexin-V-APC/7AAD staining based flow cytometry (reference value: 0.45%); assay type: functional, Homo sapiens; parameters: scale not given: the % may be the effect or the level left
[24] = test system: HUVEC; experiment: Cytoprotective activity against H2O2-induced cell injury in HUVEC assessed as decrease in LDH release pretreated for 24 hrs followed by H2O2-stimulation after 2 hrs; assay type: functional, cell-based; conditions: Homo sapiens; outline: as §1
[25] = test system: HUVEC; experiment: Cytoprotective activity against H2O2-induced cell injury in HUVEC assessed as inhibition of apoptosis by measuring early apoptotic cells at 10 uM pretreated for 24 hrs followed by H2O2-stimulation after 2 hrs by Annexin-V-APC/7AAD staining based flow cytometry (reference value: 34.96%); assay type: functional, Homo sapiens; parameters: scale not given: the % may be the effect or the level left
[26] = test system: HUVEC; experiment: Cytoprotective activity against H2O2-induced cell injury in HUVEC assessed as inhibition of apoptosis by measuring early apoptotic cells at 1 uM pretreated for 24 hrs followed by H2O2-stimulation after 2 hrs by Annexin-V-APC/7AAD staining based flow cytometry (reference value: 34.96%); assay type: functional, Homo sapiens; parameters: scale not given: the % may be the effect or the level left
[27] = test system: HUVEC; experiment: Cytoprotective activity against H2O2-induced cell injury in HUVEC assessed as cell survival at 0.1 uM pretreated for 24 hrs followed by H2O2-stimulation after 2 hrs by MTT assay (reference value: 60.21%); assay type: functional; conditions: Homo sapiens, read-out: Survival
[28] = test system: HUVEC; experiment: Effect on total ERK1/2 protein level in HUVEC at 0.1 to 10 uM pretreated for 24 hrs followed by H2O2-stimulation for 2 hrs by western blot analysis; assay type: cell-based; conditions: human
[29] = test system: HUVEC; experiment: Cytoprotective activity against H2O2-induced cell injury in HUVEC assessed as increase in nitric oxide level pretreated for 24 hrs followed by H2O2-stimulation after 2 hrs by DAF-FM-DA probe based fluorescent imaging analysis; assay type: functional; conditions: Homo sapiens; outline: as §1
[30] = test system: HUVEC; experiment: Cytoprotective activity against H2O2-induced cell injury in HUVEC assessed as inhibition of apoptosis by measuring viable cells at 1 uM pretreated for 24 hrs followed by H2O2-stimulation after 2 hrs by Annexin-V-APC/7AAD staining based flow cytometry (reference value: 53.8%); assay type: functional, Homo sapiens
[31] = test system: HUVEC; experiment: Cytoprotective activity against H2O2-induced cell injury in HUVEC assessed as cell survival at 0.01 uM pretreated for 24 hrs followed by H2O2-stimulation after 2 hrs by MTT assay (reference value: 60.21%); assay type: functional; conditions: Homo sapiens, read-out: Survival
[32] = test system: HUVEC; experiment: Cytotoxicity against HUVEC assessed as increase in cell viability at 0.1 to 50 uM after 24 hrs by MTT assay relative to control; assay type: cell-based; conditions: human
Outline: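 Normal HUVECs incubated 24 h with 0.1−50 μM, no H2O2; viability by MTT assay; means ± SD, n = 3.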

Sequence of Mitogen-activated protein kinase; ERK1/ERK2 (Homo sapiens) (P27361 whole entry, looked up): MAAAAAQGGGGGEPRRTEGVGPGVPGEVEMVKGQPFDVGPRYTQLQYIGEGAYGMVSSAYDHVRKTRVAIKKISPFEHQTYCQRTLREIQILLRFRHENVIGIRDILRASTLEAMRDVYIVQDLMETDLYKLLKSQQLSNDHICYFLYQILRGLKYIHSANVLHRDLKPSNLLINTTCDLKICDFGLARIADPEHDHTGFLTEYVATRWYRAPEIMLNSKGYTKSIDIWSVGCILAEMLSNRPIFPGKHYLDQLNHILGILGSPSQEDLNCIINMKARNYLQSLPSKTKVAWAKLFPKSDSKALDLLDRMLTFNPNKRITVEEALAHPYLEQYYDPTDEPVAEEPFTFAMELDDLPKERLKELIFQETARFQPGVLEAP
Sequence of Mitogen-activated protein kinase; ERK1/ERK2 (Homo sapiens) (P28482 whole entry, looked up): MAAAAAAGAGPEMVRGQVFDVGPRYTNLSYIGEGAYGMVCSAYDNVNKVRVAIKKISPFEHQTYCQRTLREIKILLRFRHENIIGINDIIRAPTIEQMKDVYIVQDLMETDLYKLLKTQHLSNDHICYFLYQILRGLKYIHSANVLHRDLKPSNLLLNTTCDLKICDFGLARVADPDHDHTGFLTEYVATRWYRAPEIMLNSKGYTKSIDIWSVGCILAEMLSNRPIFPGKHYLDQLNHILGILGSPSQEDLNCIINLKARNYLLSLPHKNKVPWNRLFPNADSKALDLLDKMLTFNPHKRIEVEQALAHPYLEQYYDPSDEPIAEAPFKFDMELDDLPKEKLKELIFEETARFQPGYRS

C=C[C@]1(C)CC[C@@H](C(=C)COC(=O)/C=C/C(=O)OCC(=C)[C@@H]2CC[C@@](C)(C=C)[C@H](C(=C)C)C2)C[C@H]1C(=C)C
Activity [1]: Dose-dependent effect
pEC50 [1]: 6.66
Activity [2]: Active
Activity [3]: 71.78%
Activity [4]: 0.18%
inhibition [5]: Dose-dependent effect
Activity [6]: 30.92%
Activity [7]: 7.92%
Activity [8]: Non-Toxic
Activity [9]: Non-Toxic
Activity [10]: 0.3%
Flu intensity [11]: 1.16 - 2.4
inhibition [12]: Dose-dependent effect
Activity [13]: 10.22%
inhibition [14]: Dose-dependent effect
Activity [15]: 12.71%
Activity [16]: Dose-dependent effect
Activity [17]: Dose-dependent effect
viability at 1 µM [18]: 85.5%
viability at 10 µM [19]: 97%
Activity [20]: Dose-dependent effect
Activity [21]: Dose-dependent effect
Activity [22]: 58.55%
Activity [23]: 2.69%
Activity [24]: Dose-dependent effect
Activity [25]: 12.82%
Activity [26]: 23.59%
viability at 0.1 µM [27]: 76.7%
Activity [28]: Non-Toxic
Activity [29]: Dose-dependent effect
Activity [30]: 68.31%
viability at 0.01 µM [31]: 65.5%
Activity [32]: > 90%
